In ChEMBL document CHEMBL1124161, “4-Hydroxy-3-quinolinecarboxamides with antiarthritic and analgesic activities” (J Med Chem, 1988):
The source made the active and inactive calls. No cut-off for these calls is given here.

What was measured:
[1] = test system: Mus musculus; assay: Analgesic activity against acetic acid induced writhing test in mouse after peroral administration; format: functional
[2] = test system: Rattus norvegicus; assay: Anti-arthritis activity against adjuvant-induced arthritis in rats after peroral administration; format: functional
Procedure, shortened: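 Groups of five male Lewis rats, 40–50 days old, given intraplantar injection in right hind paw of 0.6 mg Mycobacterium butyricum in 0.1 mL Bayol 55. Drug given in food from adjuvant day to day 17. Injected and noninjected hind paw volumes measured day 17 against normal controls. ED50 by least-squares curve fitting or Litchfield–Wilcoxon probit.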

[3] = test system: Rattus norvegicus; assay: Antiinflammatory activity against carrageenan-induced foot edema in rat after peroral administration at 25 mg/kg; IA=Inactive; format: functional, organism-based; parameters: dose 25 mg/kg
[4] = Mus musculus, po, read-out: ED50
[5] = Rattus norvegicus, po, read-out: ED50

Compound	ED50 [1, 4] [mg/kg]	further results
CC(C)C(O)c1nc2c(C(F)(F)F)cccc2c(O)c1C(=O)Nc1ccccn1 (stereo not given)	> 50	ED50 [2, 5]: 5 mg/kg
O=C(Nc1nccs1)c1c(C(Cl)Cl)nc2c(Cl)cccc2c1O	25	ED50 [3]: inactive
CC(O)c1nc2c(C(F)(F)F)cccc2c(O)c1C(=O)Nc1ccccn1 (stereo not given)	> 50	–
CC(=O)OC(c1nc2c(C(F)(F)F)cccc2c(O)c1C(=O)Nc1nccs1)C(C)C (stereo not given)	> 100	ED50 [2, 5]: ≥ 5 mg/kg
Cn1ccnc1NC(=O)c1cnc2c(C(F)(F)F)cccc2c1O	16	–
O=C(Nc1nccs1)c1c(C(F)(F)F)nc2c([S+]([O-])C(F)(F)F)cccc2c1O (stereo not given)	20	–
CCC(OC(=O)c1cccnc1)c1nc2c(C(F)(F)F)cccc2c(O)c1C(=O)Nc1nccs1 (stereo not given)	> 20	ED50 [2, 5]: > 1 mg/kg
CCC(=O)OC(c1nc2c(C(F)(F)F)cccc2c(O)c1C(=O)Nc1nccs1)C(C)C (stereo not given)	> 100	ED50 [2, 5]: ≥ 5 mg/kg
O=C(Nc1nccs1)c1cnc2ccc(C(F)(F)F)cc2c1O	40	–
O=C(Nc1ncccn1)c1cnc2c(C(F)(F)F)cccc2c1O	50	–
CCC(O)c1nc2c(C(F)(F)F)cccc2c(O)c1C(=O)Nc1ccccn1 (stereo not given)	20	ED50 [2, 5]: ≥ 15 mg/kg
O=C(Nc1ccccn1)c1c(C(F)(F)F)nc2c(C(F)(F)F)cccc2c1O	> 20	–
Cc1cc(NC(=O)c2c(C(F)(F)F)nc3c(C(F)(F)F)cccc3c2O)no1	> 50	–
C[C@H](N)c1nc2c(C(F)(F)F)cccc2c(O)c1C(=O)Nc1nccs1	30	ED50 [2, 5]: 7 mg/kg
CC(Cl)c1nc2c(C(F)(F)F)cccc2c(O)c1C(=O)Nc1nccs1 (stereo not given)	–	ED50 ([1]; read-out: ED50): 25 mg/kg
CC(C)c1nc2c(C(F)(F)F)cccc2c(O)c1C(=O)Nc1nccs1	5	–
Cn1ccnc1NC(=O)c1c(C(Cl)Cl)nc2c(C(F)(F)F)cccc2c1O	> 25	ED50 [3]: inactive
O=C(Nc1nccs1)c1c(C(F)(F)F)nc2c(Cl)cccc2c1O	2	–
CCC(=O)OC(CC)c1nc2c(C(F)(F)F)cccc2c(O)c1C(=O)Nc1nccs1 (stereo in doubt; 104)	–	ED50 [1]: 15 mg/kg; ED50 [2]: 0.6 mg/kg
COc1cccc2c(O)c(C(=O)Nc3nccs3)cnc12	> 50	–
O=C(Nc1nccs1)c1cnc2ccc(Cl)cc2c1O	50	–
O=C(Nc1nccs1)c1c(C(Cl)Cl)nc2ccccc2c1O	> 25	–
CC(C)[C@H](N)c1nc2c(C(F)(F)F)cccc2c(O)c1C(=O)Nc1nccs1	> 100	ED50 [2, 5]: ≥ 5 mg/kg
O=C(Nc1ncc[nH]1)c1cnc2c(C(F)(F)F)cccc2c1O	18	–

Compound	ED50 [1, 4] [mg/kg]	further results
O=C(Nn1ccnn1)c1cnc2c(C(F)(F)F)cccc2c1O	> 50	–
O=C(Nc1nccs1)c1c(C(Cl)Cl)nc2ccc(Cl)cc2c1O	25	–
CCc1nc2c(C(F)(F)F)cccc2c(O)c1C(=O)Nc1cc(C)on1	> 50	–
O=C(Nc1nccs1)c1c(C(F)(F)F)nc2c(Cl)ccc(C(F)(F)F)c2c1O	> 50	–
Cc1nc2c(C(F)(F)F)cccc2c(O)c1C(=O)Nc1ccccn1	5	–
O=C(Nc1nccs1)c1cnc2c(SC(F)(F)F)cccc2c1O	> 50	–
O=C(Nc1nccs1)c1c(C(F)(F)F)nc2cc(Cl)ccc2c1O	> 25	–
CCc1nc2c(C(F)(F)F)cccc2c(O)c1C(=O)Nc1nccn1C	50	–
O=C(Nc1nccs1)c1c(C(F)(F)F)nc2ccc(Cl)cc2c1O	> 25	–
O=C(NC1=NCCS1)c1cnc2c(C(F)(F)F)cccc2c1O	15	–
Cn1nccc1NC(=O)c1cnc2c(C(F)(F)F)cccc2c1O	50	–
O=C(Nc1ncco1)c1c(C(F)(F)F)nc2c(C(F)(F)F)cccc2c1O	> 100	–
O=C(Nc1ccccn1)c1c(C(Cl)Cl)nc2c(C(F)(F)F)cccc2c1O	20	–
CCC(O)c1nc2c(C(F)(F)F)cccc2c(O)c1C(=O)Nc1nccs1 (stereo in doubt; 90)	–	ED50 [1]: >20 mg/kg; ED50 [2]: >5 mg/kg
CC[C@H](NC(C)=O)c1nc2c(C(F)(F)F)cccc2c(O)c1C(=O)Nc1nccs1	5	ED50 [2, 5]: 1.5 mg/kg
O=C(Nc1nccs1)c1c(C(Cl)Cl)nc2cc(Cl)ccc2c1O	> 100	–
CC(C)(C)c1nc2c(C(F)(F)F)cccc2c(O)c1C(=O)Nc1nccs1	> 100	–
CCCc1nc2c(C(F)(F)F)cccc2c(O)c1C(=O)Nc1nccs1	15	–
O=C(Nc1nccs1)c1c(C(F)(F)F)nc2ccc(C(F)(F)F)cc2c1O	100	–
CCC(O)c1nc2c(C(F)(F)F)cccc2c(O)c1C(=O)Nc1nccs1 (stereo in doubt; 91)	–	ED50 [1]: 1.8 mg/kg; ED50 [2]: 0.5 mg/kg
CCC(=O)OC(CC)c1nc2c(C(F)(F)F)cccc2c(O)c1C(=O)Nc1nccs1 (stereo in doubt; 103)	–	ED50 [1]: >50 mg/kg; ED50 [2]: >5 mg/kg
COc1ccc2nc(C(F)(F)F)c(C(=O)Nc3nccs3)c(O)c2c1	30	–
CCc1nc2c(C(F)(F)F)cccc2c(O)c1C(=O)Nc1ncco1	15	–
O=C(Nc1nccs1)c1c(C(F)(F)F)nc2c(SC(F)(F)F)cccc2c1O	4	–

Compound	ED50 [1, 4] [mg/kg]	further results
CCC(OC(=O)c1ccccc1)c1nc2c(C(F)(F)F)cccc2c(O)c1C(=O)Nc1nccs1 (stereo not given)	> 100	ED50 [2, 5]: > 5 mg/kg
O=C(Nc1nccs1)c1cnc2c(OC(F)(F)F)cccc2c1O	> 50	–
O=C(Nc1nccs1)c1c(C(F)(F)F)nc2c(F)cccc2c1O	5	–
CC(O)c1nc2ccccc2c(O)c1C(=O)Nc1nccs1 (stereo not given)	> 100	ED50 [2, 5]: > 5 mg/kg
CCc1nc2c(C(F)(F)F)cccc2c(O)c1C(=O)Nc1ccccn1	18	–
O=C(Nc1nccs1)c1c(C(F)(F)F)nc2cccc(C(F)(F)F)c2c1O	20	–
O=C(Nc1nccs1)c1c(C(F)(F)C(F)(F)F)nc2c(C(F)(F)F)cccc2c1O	20	–
O=C(Nc1nccs1)c1c(C(F)F)nc2c(C(F)(F)F)cccc2c1O	5	–
CCC(OC(=O)C(C)(C)C)c1nc2c(C(F)(F)F)cccc2c(O)c1C(=O)Nc1nccs1 (stereo not given)	–	ED50 [2, 5]: 15 mg/kg
CC(C)c1ccc2ncc(C(=O)Nc3nccs3)c(O)c2c1	25	–
CCC(OC(=O)/C=C/c1ccccc1)c1nc2c(C(F)(F)F)cccc2c(O)c1C(=O)Nc1nccs1 (stereo not given)	> 100	ED50 [2, 5]: 10 mg/kg
O=C(Nc1nccs1)c1c(C(F)(F)F)nc2cc(C(F)(F)F)ccc2c1O	5	–
O=C(Nc1nccs1)c1cnc2cc(C(F)(F)F)ccc2c1O	100	–
O=C(Nc1ccccn1)c1cnc2c(C(F)(F)F)cccc2c1O	> 50	–
O=C(Nc1ccccc1)c1cnc2c(C(F)(F)F)cccc2c1O	> 50	–
Cc1nc2c(C(F)(F)F)cccc2c(O)c1C(=O)Nc1nccs1	4	–
O=C(Nc1nccs1)c1cnc2ccccc2c1O	> 10	–
O=C(NC1CCCCC1)c1cnc2c(C(F)(F)F)cccc2c1O	> 50	–
O=C(Nc1nccs1)c1c(C(F)(F)F)nc2ccccc2c1O	8	–
CCc1nc2c(C(F)(F)F)cccc2c(O)c1C(=O)Nc1nccs1	3	–
CCCC(=O)OC(CC)c1nc2c(C(F)(F)F)cccc2c(O)c1C(=O)Nc1nccs1 (stereo not given)	4	ED50 [2, 5]: 1.3 mg/kg
CC(C)Cc1nc2c(C(F)(F)F)cccc2c(O)c1C(=O)Nc1nccs1	30	–
O=C(Nc1ncco1)c1cnc2c(C(F)(F)F)cccc2c1O	> 100	–
O=C(Nc1nccs1)c1cnc2c(Cl)cccc2c1O	100	–
